In ChEMBL document CHEMBL3612047, “Synthesis, antiproliferative activity and possible mechanism of action of novel 2-acetamidobenzamides bearing the 2-phenoxy functionality” (Bioorg Med Chem, 2015):
Calls of active or inactive are those of the source. The rule behind the calls is not given here.

Experiments:
[1] = Growth inhibition of human HCC2998 cells by NCI standard protocol based method; assay type: functional; details: HCC 2998
Method in brief: (§1)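 NCI full 60-cell-line panel, 5-dose assay to the NCI standard protocol. GI₅₀ is the molar concentration inhibiting 50% net cell growth. Mean graph midpoint is averaged over all lines; where the effect is not reached, the highest tested concentration is used.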

[2] = test system: OVCAR-8; assay: Growth inhibition of human OVCAR8 cells by NCI standard protocol based method; assay type: functional; method in brief: as §1
[3] = test system: SF-268; assay: Growth inhibition of human SF268 cells by NCI standard protocol based method; assay type: functional; method in brief: as §1
[4] = test system: HOP-62; assay: Growth inhibition of human HOP62 cells by NCI standard protocol based method; assay type: functional; method in brief: as §1
[5] = test system: K562; assay: Induction of mitotic arrest in human K562 cells; assay type: functional, cell-based
[6] = Growth inhibition of human HOP92 cells by NCI standard protocol based method; assay type: functional; details: HOP-92; method in brief: as §1
[7] = test system: CCRF-CEM; assay: Growth inhibition of human CCRF-CEM cells by NCI standard protocol based method; assay type: functional; method in brief: as §1
[8] = test system: IGROV-1; assay: Growth inhibition of human IGROV1 cells by NCI standard protocol based method; assay type: functional; method in brief: as §1
[9] = test system: 786-0; assay: Growth inhibition of human 786-0 cells by NCI standard protocol based method; assay type: functional; method in brief: as §1
[10] = test system: DU-145; assay: Growth inhibition of human DU145 cells by NCI standard protocol based method; assay type: functional; method in brief: as §1
[11] = test system: TK-10; assay: Growth inhibition of human TK10 cells by NCI standard protocol based method; assay type: functional
Method in brief: (§2)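 NCI 60-cell-line screen, standard NCI protocol. Single high dose of 10⁻⁵ M first, then a 5-dose assay across the full panel. Reported as GI₅₀, TGI and LC₅₀, the molar concentrations giving 50% net growth inhibition, total growth inhibition and 50% net cell death. Where an effect was not reached, the highest tested concentration was used.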

[12] = test system: UO-31; assay: Growth inhibition of human UO31 cells by NCI standard protocol based method; assay type: functional; method in brief: as §2
[13] = test system: MDA-MB-468; assay: Growth inhibition of human MDA-MB-468 cells by NCI standard protocol based method; assay type: functional; method in brief: as §1
[14] = test system: UACC-62; assay: Growth inhibition of human UACC62 cells by NCI standard protocol based method; assay type: functional; method in brief: as §2
[15] = test system: HT-29; assay: Growth inhibition of human HT-29 cells by NCI standard protocol based method; assay type: functional; method in brief: as §1
[16] = Growth inhibition of human RPMI8226 cells by NCI standard protocol based method; assay type: functional; details: RPMI-8226; method in brief: as §1
[17] = test system: HL-60(TB); assay: Growth inhibition of human HL-60(TB) cells by NCI standard protocol based method; assay type: functional
Method in brief: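 Tested in the NCI 60-cell-line screen under its standard protocol. A single-dose prescreen was run at 10⁻⁵ M, then a five-dose assay. GI50 is the molar concentration that inhibits net cell growth by 50%.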

[18] = Growth inhibition of human LOXIMVI cells by NCI standard protocol based method; assay type: functional; details: LOX IMVI; method in brief: as §1
[19] = test system: K562; assay: Growth inhibition of human K562 cells by NCI standard protocol based method; assay type: functional; method in brief: as §1
[20] = target: Tubulin (Homo sapiens) (UniProt P68371+Q9H4B7+P0DPH7+P68366+Q13509+Q71U36+P04350+Q3ZCM7+P07437+P68363+Q9BQE3+Q6PEY2+Q13885+Q9BVA1+Q9BUF5); assay: Inhibition of colchicine binding to tubulin (unknown origin); assay type: protein-complex assay
[21] = Growth inhibition of human NCI60 cells by NCI standard protocol based method; assay type: functional; details: for TGI: read-out: pTGI (converted); method in brief: as §1
[22] = test system: CAKI-1; assay: Growth inhibition of human CAKI-1 cells by NCI standard protocol based method; assay type: functional; method in brief: as §1
[23] = test system: SR; assay: Growth inhibition of human SR cells by NCI standard protocol based method; assay type: functional; method in brief: as §2
[24] = test system: K562; assay: Induction of apoptosis in human K562 cells assessed as early apoptotic cells level at 10 uM incubated for 24 hrs by Annexin-V and propidium iodide staining staining based flow cytometry (reference value: 1.6%); assay type: functional
[25] = test system: UACC-257; assay: Growth inhibition of human UACC257 cells by NCI standard protocol based method; assay type: functional; method in brief: as §2
[26] = test system: K562; assay: Induction of cell cycle arrest in human K562 cells assessed as accumulation at G2/M phase at 10 uM incubated for 24 hrs by propidium iodide staining based flow cytometry (reference value: 31.6%); assay type: functional
[27] = test system: K562; assay: Induction of apoptosis in human K562 cells assessed as reduction in pro-caspase-3 levels at 10 uM incubated for 48 hrs by Western blot method relative to basal level; assay type: functional; details: K562, 48 h
Method in brief: (§3)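 K562 cells were seeded at 1.5 × 10⁵/well and treated 48 h. Lysate protein was measured by Lowry assay and run on SDS-PAGE. Blots on nitrocellulose were probed with alkaline phosphatase-conjugated antibodies to pro-caspases 3 and 6. Loading was checked by Ponceau red and β-actin immunoblot, with level expressed against basal. Three independent experiments.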

[28] = test system: K562; assay: Induction of morphological changes in human K562 cells assessed as cell detachment at 10 and 25 uM incubated for 48 hrs by light microscopy; assay type: functional, cell-based
Method in brief: (§4)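 K562 cells (8 × 10³/well) plated on poly-D-lysine-coated wells and treated at 10 or 25 μM for 48 h. Examined by light microscopy at 200× for shape, detachment, cell number and cell size.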

[29] = test system: K562; assay: Induction of apoptosis in human K562 cells assessed as chromatin condensation at 10 uM incubated for 48 hrs by Hoechst 33342 staining based fluorescence microscopy; assay type: functional, cell-based
Method in brief: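 K562 cells (8 × 10³/well) on poly-D-lysine-coated wells, allowed to adhere overnight. Stained with Hoechst 33342 for 30 min, washed with PBS, resuspended in medium, then treated at 10 μM for 48 h.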

[30] = test system: K562; assay: Induction of cell cycle arrest in human K562 cells assessed as accumulation at G2/M phase at 10 uM incubated for 48 hrs by propidium iodide staining based flow cytometry (reference value: 27.4%); assay type: functional
[31] = test system: K562; assay: Induction of cell cycle arrest in human K562 cells assessed as accumulation at sub G0/G1 phase at 10 uM incubated for 24 hrs by propidium iodide staining based flow cytometry (reference value: 0.8%); assay type: functional
[32] = test system: K562; assay: Induction of cell cycle arrest in human K562 cells assessed as accumulation at sub G0/G1 phase at 10 uM incubated for 48 hrs by propidium iodide staining based flow cytometry (reference value: 0.8%); assay type: functional
[33] = test system: K562; assay: Induction of cell cycle arrest in human K562 cells assessed as accumulation at G0/G1 phase at 10 uM incubated for 24 hrs by propidium iodide staining based flow cytometry (reference value: 54.9%); assay type: functional
[34] = test system: K562; assay: Induction of apoptosis in human K562 cells assessed as reduction in pro-caspase-6 levels at 10 uM incubated for 48 hrs by Western blot method relative to basal level; assay type: functional; details: K562, 48 h; method in brief: as §3
[35] = test system: K562; assay: Reduction in cell size of human K562 cells at 10 and 25 uM incubated for 48 hrs by light microscopy; assay type: functional, cell-based; method in brief: as §4
[36] = test system: K562; assay: Induction of apoptosis in human K562 cells assessed as necrotic cells level at 10 uM incubated for 24 hrs by Annexin-V and propidium iodide staining staining based flow cytometry (reference value: 0.3%); assay type: functional
[37] = test system: K562; assay: Reduction in cell number of human K562 cells at 10 and 25 uM incubated for 48 hrs by light microscopy; assay type: functional, cell-based; method in brief: as §4
[38] = test system: OVCAR-4; assay: Growth inhibition of human OVCAR4 cells by NCI standard protocol based method; assay type: functional; method in brief: as §1

Compound	GI50 [1]	GI50 [2]	GI50 [3]	GI50 [4]	Activity [5]	GI50 [6]	GI50 [7]	GI50 [8]	GI50 [9]	GI50 [10]	GI50 [11]	GI50 [12]	GI50 [13]	GI50 [14]	GI50 [15]	GI50 [16]	GI50 [17]	GI50 [18]	GI50 [19]	inhibition [20]	other results
NC(=O)c1cc(Cl)ccc1NC(=O)COc1ccccc1	12100 nM	7060 nM	9890 nM	5880 nM	Active	5700 nM	3070 nM	5600 nM	9540 nM	6010 nM	63800 nM	17500 nM	1740 nM	5420 nM	1740 nM	4330 nM	3290 nM	8330 nM	854 nM	inactive	GI50 [21]: 4900 nM; LC50 [21]: 100000 nM; TGI [21]: 72400 nM; GI50 [22]: 4180 nM; GI50 [23]: 777 nM
NC(=O)c1cc(I)ccc1NC(=O)COc1ccccc1	2950 nM	904 nM	934 nM	824 nM	Active	1500 nM	382 nM	1370 nM	1070 nM	444 nM	8110 nM	2870 nM	351 nM	701 nM	349 nM	553 nM	339 nM	822 nM	161 nM	inactive	Activity [24]: 24.5%; GI50 [25]: 41700 nM; Activity [26]: 2.4%; inhibition at 10 µM [27]: 40%; Activity [28]: Active; Activity [29]: Active; Activity [30]: 13.3%; Activity [31]: 14.5%; Activity [32]: 32.9%; Activity [33]: 78.5%; inhibition at 10 µM [34]: 20%; Activity [35]: Active; GI50 [21]: 692 nM; LC50 [21]: 89100 nM; TGI [21]: 35500 nM; Activity [36]: 0.9%; GI50 [22]: 519 nM; Activity [37]: Active; GI50 [23]: 221 nM
COc1cc(NC(=O)COc2ccccc2)c(C(N)=O)cc1OC	3330 nM	3010 nM	6770 nM	1750 nM	Active	17700 nM	562 nM	4070 nM	7320 nM	914 nM	14400 nM	13500 nM	848 nM	2520 nM	437 nM	2270 nM	293 nM	1810 nM	310 nM	inactive	Activity [24]: 22.7%; GI50 [38]: > 100000 nM; GI50 [25]: > 100000 nM; Activity [26]: 2.8%; inhibition at 10 µM [27]: 50%; Activity [28]: Active; Activity [29]: Active; Activity [30]: 31.2%; Activity [31]: 13.2%; Activity [32]: 20.6%; Activity [33]: 80%; inhibition at 10 µM [34]: 50%; Activity [35]: Active; GI50 [21]: 1950 nM; LC50 [21]: 93300 nM; TGI [21]: 49000 nM; Activity [36]: 2.3%; GI50 [22]: 3800 nM; Activity [37]: Active; GI50 [23]: 515 nM
COc1ccc(NC(=O)COc2ccccc2)c(C(N)=O)c1	2340 nM	3130 nM	2420 nM	1010 nM	Active	414 nM	487 nM	4750 nM	2100 nM	1870 nM	23800 nM	8720 nM	345 nM	1050 nM	388 nM	1170 nM	340 nM	869 nM	245 nM	inactive	GI50 [38]: > 100000 nM; GI50 [25]: > 100000 nM; GI50 [21]: 891 nM; LC50 [21]: 97700 nM; TGI [21]: 49000 nM; GI50 [22]: 721 nM; GI50 [23]: 392 nM
